Data: ChEMBL document CHEMBL5653631, “A Potent and Selective ULK1 Inhibitor Suppresses Autophagy and Sensitizes Cancer Cells to Nutrient Stress” (iScience, 2018)
Each block holds one molecule with its values, some of them ahead of it.

Assays:
[1] = molecular target: T1, MAPK/MAK/MRK overlapping kinase (Homo sapiens) (UniProt Q9UQ07); test: Inhibition of human recombinant MOK at 500 nM in presence of ATP by radiometric assay relative to control
T1 sequence (whole entry): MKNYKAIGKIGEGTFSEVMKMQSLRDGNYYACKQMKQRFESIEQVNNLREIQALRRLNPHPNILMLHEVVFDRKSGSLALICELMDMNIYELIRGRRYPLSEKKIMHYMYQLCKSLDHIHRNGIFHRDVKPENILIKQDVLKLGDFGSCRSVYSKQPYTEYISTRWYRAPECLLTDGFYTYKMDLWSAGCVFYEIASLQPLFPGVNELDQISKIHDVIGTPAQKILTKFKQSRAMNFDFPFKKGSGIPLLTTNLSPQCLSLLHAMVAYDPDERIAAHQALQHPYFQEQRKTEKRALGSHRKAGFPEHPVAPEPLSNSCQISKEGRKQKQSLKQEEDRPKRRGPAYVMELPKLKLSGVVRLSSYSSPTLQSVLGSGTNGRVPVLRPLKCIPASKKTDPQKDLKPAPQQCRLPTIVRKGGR

[2] = molecular target: T2, Interleukin-1 receptor-associated kinase 4 (Homo sapiens) (UniProt Q9NWZ3); test: Inhibition of human recombinant IRAK4 at 15 nM related to control ULK1
T2 sequence (whole entry): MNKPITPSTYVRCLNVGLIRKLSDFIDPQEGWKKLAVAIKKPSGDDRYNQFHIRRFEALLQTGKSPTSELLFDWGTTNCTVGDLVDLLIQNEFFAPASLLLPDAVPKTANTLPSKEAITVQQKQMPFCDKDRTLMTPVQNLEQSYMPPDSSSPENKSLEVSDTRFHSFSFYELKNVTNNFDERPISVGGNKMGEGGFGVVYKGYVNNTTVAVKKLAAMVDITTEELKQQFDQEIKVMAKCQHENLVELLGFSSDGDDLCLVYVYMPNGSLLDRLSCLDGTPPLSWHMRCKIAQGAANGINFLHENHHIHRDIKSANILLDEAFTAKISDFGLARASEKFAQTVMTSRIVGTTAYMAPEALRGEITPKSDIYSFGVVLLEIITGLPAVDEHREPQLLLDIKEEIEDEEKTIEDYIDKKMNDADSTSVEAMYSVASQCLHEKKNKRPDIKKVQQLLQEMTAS

[3] = molecular target: Serine/threonine-protein kinase ATR (Homo sapiens) (UniProt Q13535); test: Inhibition of human recombinant ATR at 15 nM in presence of ATP by radiometric assay relative to control
Chain of Serine/threonine-protein kinase ATR (Homo sapiens) (Q13535 whole entry, looked up): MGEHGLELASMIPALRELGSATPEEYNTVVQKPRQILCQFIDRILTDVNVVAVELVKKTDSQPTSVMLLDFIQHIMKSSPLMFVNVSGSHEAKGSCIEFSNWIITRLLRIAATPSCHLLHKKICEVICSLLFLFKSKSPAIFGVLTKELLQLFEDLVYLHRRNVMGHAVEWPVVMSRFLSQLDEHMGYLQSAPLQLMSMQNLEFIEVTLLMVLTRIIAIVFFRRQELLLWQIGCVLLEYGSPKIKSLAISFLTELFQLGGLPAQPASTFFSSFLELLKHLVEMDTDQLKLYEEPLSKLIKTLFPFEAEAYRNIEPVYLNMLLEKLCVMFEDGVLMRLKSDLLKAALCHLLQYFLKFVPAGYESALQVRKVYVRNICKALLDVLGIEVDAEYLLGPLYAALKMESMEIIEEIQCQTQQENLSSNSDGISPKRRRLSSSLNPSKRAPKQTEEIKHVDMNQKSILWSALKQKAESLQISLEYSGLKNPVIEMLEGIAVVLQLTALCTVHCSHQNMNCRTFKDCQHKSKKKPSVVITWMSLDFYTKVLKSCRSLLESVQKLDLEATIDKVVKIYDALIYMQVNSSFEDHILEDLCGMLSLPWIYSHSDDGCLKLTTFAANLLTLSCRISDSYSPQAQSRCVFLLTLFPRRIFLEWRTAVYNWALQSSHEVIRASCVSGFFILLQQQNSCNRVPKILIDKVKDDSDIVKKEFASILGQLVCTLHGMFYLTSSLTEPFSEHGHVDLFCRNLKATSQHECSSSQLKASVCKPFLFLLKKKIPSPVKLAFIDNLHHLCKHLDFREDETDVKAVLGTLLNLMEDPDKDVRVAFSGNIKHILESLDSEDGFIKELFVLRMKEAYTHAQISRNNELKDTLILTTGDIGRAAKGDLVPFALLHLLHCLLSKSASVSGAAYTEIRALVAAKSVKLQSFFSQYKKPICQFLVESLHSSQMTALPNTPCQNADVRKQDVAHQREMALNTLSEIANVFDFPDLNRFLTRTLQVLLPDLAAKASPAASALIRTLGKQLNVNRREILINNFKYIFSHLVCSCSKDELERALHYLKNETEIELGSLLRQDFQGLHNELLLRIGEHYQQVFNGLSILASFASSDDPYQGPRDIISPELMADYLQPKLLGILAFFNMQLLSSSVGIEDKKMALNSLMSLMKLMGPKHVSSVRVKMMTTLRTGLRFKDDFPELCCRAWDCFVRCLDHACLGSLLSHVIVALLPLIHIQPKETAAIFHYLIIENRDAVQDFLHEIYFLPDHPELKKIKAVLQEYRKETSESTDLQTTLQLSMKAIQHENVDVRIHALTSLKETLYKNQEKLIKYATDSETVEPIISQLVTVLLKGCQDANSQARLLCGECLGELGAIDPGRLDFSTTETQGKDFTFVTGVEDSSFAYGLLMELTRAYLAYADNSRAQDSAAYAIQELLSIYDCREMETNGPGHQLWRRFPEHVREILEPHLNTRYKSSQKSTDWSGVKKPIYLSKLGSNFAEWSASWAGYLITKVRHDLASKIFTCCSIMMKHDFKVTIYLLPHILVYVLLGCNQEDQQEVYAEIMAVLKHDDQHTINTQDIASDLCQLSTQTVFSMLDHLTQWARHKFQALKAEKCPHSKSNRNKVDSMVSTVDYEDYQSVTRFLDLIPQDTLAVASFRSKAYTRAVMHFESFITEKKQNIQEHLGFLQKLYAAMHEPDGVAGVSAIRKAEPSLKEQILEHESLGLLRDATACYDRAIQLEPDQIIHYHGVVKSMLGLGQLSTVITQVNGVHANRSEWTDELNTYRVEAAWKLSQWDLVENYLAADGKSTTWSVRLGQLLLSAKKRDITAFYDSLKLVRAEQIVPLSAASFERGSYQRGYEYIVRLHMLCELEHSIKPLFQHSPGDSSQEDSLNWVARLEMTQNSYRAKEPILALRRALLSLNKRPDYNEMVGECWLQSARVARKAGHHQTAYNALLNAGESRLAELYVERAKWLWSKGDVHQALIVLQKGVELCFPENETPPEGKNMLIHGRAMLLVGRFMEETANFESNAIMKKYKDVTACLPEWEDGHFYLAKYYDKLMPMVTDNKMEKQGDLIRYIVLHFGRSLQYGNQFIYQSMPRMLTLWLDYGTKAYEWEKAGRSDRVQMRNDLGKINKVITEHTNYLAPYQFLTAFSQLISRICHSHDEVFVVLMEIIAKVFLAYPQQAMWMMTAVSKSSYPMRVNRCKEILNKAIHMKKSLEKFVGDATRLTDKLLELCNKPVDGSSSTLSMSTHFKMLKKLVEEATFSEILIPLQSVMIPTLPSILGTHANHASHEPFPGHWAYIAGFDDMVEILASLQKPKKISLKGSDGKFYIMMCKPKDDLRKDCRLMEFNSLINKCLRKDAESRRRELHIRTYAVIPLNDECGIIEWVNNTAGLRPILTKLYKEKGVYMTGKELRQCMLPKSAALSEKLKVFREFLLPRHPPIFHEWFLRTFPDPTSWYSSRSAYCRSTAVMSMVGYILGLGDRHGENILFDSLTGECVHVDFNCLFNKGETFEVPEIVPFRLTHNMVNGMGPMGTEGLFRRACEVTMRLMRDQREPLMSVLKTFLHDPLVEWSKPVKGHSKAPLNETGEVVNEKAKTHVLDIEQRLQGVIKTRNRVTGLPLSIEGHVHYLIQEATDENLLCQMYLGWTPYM
Summary of the method: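 Panel of 327 recombinant human kinases, each assayed in vitro by radiometric activity assay in duplicate at a single inhibitor concentration per compound, chosen with reference to its ULK1 inhibition. Activity remaining was expressed as percent of vehicle control, and percent inhibition was calculated as 100 minus percent activity remaining.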

[4] = molecular target: T3, MAP/microtubule affinity-regulating kinase 4 (Homo sapiens) (UniProt Q96L34); test: Inhibition of human recombinant MARK4 at 15 nM related to control ULK1
T3 sequence (whole entry): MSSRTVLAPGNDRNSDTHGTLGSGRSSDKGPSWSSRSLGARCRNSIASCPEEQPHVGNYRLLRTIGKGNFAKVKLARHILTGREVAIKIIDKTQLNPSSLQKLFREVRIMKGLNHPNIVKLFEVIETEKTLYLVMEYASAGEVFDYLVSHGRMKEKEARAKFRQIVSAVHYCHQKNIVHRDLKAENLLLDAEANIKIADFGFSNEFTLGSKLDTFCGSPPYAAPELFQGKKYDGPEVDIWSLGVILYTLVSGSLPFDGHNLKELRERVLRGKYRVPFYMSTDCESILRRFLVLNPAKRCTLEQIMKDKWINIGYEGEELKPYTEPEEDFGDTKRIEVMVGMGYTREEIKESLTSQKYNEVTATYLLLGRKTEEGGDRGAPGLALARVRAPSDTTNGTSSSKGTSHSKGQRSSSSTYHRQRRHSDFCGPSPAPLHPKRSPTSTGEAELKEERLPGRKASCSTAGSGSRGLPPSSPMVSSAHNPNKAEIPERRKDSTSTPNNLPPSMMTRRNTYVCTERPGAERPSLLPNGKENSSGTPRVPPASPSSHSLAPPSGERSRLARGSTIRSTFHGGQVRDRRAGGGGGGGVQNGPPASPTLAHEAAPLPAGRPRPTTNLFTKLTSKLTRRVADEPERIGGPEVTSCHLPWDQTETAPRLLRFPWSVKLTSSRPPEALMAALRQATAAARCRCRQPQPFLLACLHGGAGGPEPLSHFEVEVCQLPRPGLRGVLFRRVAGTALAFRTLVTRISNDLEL

[5] = molecular target: Misshapen-like kinase 1 (Homo sapiens) (UniProt Q8N4C8); test: Inhibition of human recombinant MINK at 15 nM related to control ULK1
Chain of Misshapen-like kinase 1 (Homo sapiens) (Q8N4C8 whole entry, looked up): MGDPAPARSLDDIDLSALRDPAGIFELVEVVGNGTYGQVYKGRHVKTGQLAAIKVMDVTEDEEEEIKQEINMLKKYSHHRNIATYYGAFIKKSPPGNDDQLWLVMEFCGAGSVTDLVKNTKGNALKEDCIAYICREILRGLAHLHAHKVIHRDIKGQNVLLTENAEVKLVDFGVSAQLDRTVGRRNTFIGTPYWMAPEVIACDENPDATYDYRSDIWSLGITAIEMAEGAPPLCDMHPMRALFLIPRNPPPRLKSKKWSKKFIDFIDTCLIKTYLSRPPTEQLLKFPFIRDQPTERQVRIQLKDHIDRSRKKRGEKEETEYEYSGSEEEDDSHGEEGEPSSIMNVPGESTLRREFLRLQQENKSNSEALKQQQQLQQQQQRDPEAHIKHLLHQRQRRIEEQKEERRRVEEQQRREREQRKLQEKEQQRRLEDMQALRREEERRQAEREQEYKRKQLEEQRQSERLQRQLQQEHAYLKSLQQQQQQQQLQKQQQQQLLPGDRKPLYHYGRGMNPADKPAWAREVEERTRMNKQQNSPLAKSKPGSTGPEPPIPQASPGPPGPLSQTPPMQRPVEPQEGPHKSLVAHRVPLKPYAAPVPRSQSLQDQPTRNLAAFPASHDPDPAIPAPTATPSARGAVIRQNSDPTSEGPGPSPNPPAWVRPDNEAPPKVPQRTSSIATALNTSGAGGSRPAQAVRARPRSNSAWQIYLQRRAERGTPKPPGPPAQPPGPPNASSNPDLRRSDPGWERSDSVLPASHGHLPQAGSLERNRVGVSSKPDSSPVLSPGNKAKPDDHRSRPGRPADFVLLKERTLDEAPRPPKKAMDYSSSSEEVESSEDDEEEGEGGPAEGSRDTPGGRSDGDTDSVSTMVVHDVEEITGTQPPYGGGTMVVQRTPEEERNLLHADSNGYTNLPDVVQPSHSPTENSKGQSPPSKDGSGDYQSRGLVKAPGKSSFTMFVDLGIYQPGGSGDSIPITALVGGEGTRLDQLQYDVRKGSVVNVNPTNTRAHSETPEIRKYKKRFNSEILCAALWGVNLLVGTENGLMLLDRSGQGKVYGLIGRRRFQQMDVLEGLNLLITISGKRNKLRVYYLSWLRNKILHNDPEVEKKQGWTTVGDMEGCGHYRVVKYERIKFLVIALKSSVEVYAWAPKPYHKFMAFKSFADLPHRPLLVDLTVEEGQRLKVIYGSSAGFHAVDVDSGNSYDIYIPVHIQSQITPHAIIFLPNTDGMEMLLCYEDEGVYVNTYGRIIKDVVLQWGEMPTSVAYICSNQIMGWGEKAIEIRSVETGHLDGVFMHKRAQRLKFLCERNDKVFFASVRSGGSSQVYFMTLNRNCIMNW

[6] = molecular target: Mitogen-activated protein kinase 10 (Homo sapiens) (UniProt P53779); test: Inhibition of human recombinant JNK3 at 15 nM in presence of ATP by radiometric assay relative to control
Chain of Mitogen-activated protein kinase 10 (Homo sapiens) (P53779 whole entry): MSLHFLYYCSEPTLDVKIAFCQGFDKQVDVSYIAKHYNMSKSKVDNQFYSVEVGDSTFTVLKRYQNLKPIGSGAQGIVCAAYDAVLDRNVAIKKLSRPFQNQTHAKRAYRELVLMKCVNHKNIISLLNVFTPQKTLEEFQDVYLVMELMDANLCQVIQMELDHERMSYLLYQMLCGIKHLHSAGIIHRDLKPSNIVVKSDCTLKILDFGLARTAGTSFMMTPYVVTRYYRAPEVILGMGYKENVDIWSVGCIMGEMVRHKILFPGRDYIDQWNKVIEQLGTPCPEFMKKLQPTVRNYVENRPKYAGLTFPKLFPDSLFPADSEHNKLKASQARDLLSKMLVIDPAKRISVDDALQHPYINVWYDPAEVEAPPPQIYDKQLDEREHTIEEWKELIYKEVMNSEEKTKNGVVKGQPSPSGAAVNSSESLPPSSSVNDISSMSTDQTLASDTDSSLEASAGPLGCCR

[7] = molecular target: Mitogen-activated protein kinase kinase kinase 10 (Homo sapiens) (UniProt Q02779); test: Inhibition of human recombinant MLK2 at 15 nM related to control ULK1
[8] = molecular target: Calcium/calmodulin-dependent protein kinase kinase 1 (Homo sapiens) (UniProt Q8N5S9); test: Inhibition of human recombinant CaMKK1 at 15 nM related to control ULK1
Chain of Calcium/calmodulin-dependent protein kinase kinase 1 (Homo sapiens) (Q8N5S9 whole entry, looked up): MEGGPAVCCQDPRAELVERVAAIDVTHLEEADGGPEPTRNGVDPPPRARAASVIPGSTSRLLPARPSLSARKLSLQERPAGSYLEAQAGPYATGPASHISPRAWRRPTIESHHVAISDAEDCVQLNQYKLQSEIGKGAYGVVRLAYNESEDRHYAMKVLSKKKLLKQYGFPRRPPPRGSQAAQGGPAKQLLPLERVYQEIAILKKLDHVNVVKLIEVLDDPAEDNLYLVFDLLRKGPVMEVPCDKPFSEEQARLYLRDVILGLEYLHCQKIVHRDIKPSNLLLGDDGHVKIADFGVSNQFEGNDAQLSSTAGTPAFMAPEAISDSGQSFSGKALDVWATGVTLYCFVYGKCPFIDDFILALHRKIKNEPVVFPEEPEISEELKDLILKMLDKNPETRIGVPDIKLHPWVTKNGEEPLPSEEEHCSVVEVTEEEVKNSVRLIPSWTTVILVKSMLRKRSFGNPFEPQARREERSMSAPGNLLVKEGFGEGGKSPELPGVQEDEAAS

[9] = molecular target: Serine/threonine-protein kinase tousled-like 2 (Homo sapiens) (UniProt Q86UE8); test: Inhibition of human recombinant TLK2 at 15 nM in presence of ATP by radiometric assay relative to control
[10] = molecular target: Homeodomain-interacting protein kinase 3 (Homo sapiens) (UniProt Q9H422); test: Inhibition of human recombinant HIPK3 at 40 nM in presence of ATP by radiometric assay relative to control

inhibition [1]: 2%
SMILES: CNC(=O)c1ccccc1Oc1nc(Nc2cc(OC)c(OC)c(OC)c2)ncc1Br

fold change (FC) [2]: 0
inhibition [3]: 4%
fold change (FC) [4]: 0.48
fold change (FC) [5]: 0.05
inhibition [6]: 7%
fold change (FC) [7]: 0.14
fold change (FC) [8]: 0
inhibition [9]: 3%
SMILES: CC(C)[C@H](NC(=O)c1cc(-c2cnn3cc(-c4ccc(OCCN5CCCCC5)cc4)cnc23)cs1)C(F)(F)F

inhibition [10]: 5%
SMILES: O=C(N[C@@H](C1CC1)C(F)(F)F)c1cc(-c2cnn3cc(-c4ccc(F)cc4)cnc23)cs1
